Measurements published in ChEMBL document CHEMBL3414571, “The discovery of macrocyclic XIAP antagonists from a DNA-programmed chemistry library, and their optimization to give lead compounds with in vivo antitumor activity” (J Med Chem, 2015).
pEC50, pIC50: −log10 of the molar value. Numbered stars: 1 amine (or outer) side, 2 acyl side, 3 side chain; on linkers, the order of the positions; unused ones are H or OH. Bridge positions count the residues as written; N and C are the ends. Square brackets hold non-standard residues; d marks the D form. Peptide text beside a SMILES is read from it. * marks the point of attachment. X1 = O=C(O)CN(CCN[*:1])CCn1cc(CCC(=O)[*:2])nn1; NMeA = CN[C@@H](C)C(=O)O; Pra = C#CC[C@H](N)C(=O)O; X2 = [N-]=[N+]=NCC*

How the values were obtained:
[1] = target: E3 ubiquitin-protein ligase XIAP (Homo sapiens, UniProt P98170); assay: Inhibition of XIAP BIR3 (241 to 356 residues) (unknown origin) incubated for 60 mins by fluoresceinated modified SMAC peptide based fluorescence polarization assay
[2] = Inhibition of XIAP BIR2 (124 to 240 residues) C202A/C213G mutant (unknown origin) incubated for 60 mins by biotinylated SMAC peptide Alpha-screen assay; set-up: species or system Homo sapiens
BIR2 domain of XIAP = BIR2 domain of XIAP (Homo sapiens, UniProt P98170, C202A/C213G); assay: Inhibition of XIAP BIR2-3 (124 to 356 residues) C202A/C213G mutant (unknown origin) in human THP1 cells using fluoresceinated caspase-3 substrate by caspase-3 rescue assay; format: cell-based, THP-1
MDA-MB-231 = assay: Antiproliferative activity against human MDA-MB-231 cells assessed as inhibition of cell proliferation after 72 hrs by MTS assay; format: functional, cell-based; settings: MDA-MB-231, 72 h
A549 = assay: Antiproliferative activity against human A549 cells assessed as inhibition of cell proliferation after 72 hrs by MTS assay; format: functional, cell-based; settings: A549, 72 h
[3] = Antiproliferative activity against human A875 cells assessed as inhibition of cell proliferation after 72 hrs by MTS assay; format: functional, cell-based; settings: A875, 72 h
[4] = Mean residence time in Balb/C mouse at 1 mg/kg, iv administered as single dose by LC-MS/MS method; format: ADME, organism-based; set-up: dose 1 mg/kg, route intravenous; settings: in vivo
Summary of the method: (§1)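 Mice received one intravenous dose, and parent compound levels in blood were monitored over time. Plasma pharmacokinetic parameters were derived from these concentration–time profiles.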

[5] = target: Baculoviral IAP repeat-containing protein 2 (Homo sapiens, UniProt Q13490); assay: Inhibition of cIAP1 BIR2-3 (154 to 352 residues) (unknown origin) fluoresceinated dimeric SMAC peptide based fluorescence polarization assay
Mus musculus = assay: AUClast in Balb/C mouse at 1 mg/kg, iv administered as single dose by LC-MS/MS method; format: ADME, organism-based, Plasma; set-up: time 0 - last, dose 1 mg/kg, route intravenous; settings: in vivo; summary of the method: as §1
[6] = Volume of distribution at steady state in Balb/C mouse at 1 mg/kg, iv administered as single dose by LC-MS/MS method; format: ADME, organism-based; set-up: dose 1 mg/kg, route intravenous; settings: in vivo, read-out: Vdss; summary of the method: as §1
[7] = Half life in Balb/C mouse at 1 mg/kg, iv administered as single dose by LC-MS/MS method; format: ADME, organism-based; set-up: dose 1 mg/kg, route intravenous; settings: in vivo; summary of the method: as §1

Chain of E3 ubiquitin-protein ligase XIAP (P98170 whole entry, looked up, the tested form may be a part): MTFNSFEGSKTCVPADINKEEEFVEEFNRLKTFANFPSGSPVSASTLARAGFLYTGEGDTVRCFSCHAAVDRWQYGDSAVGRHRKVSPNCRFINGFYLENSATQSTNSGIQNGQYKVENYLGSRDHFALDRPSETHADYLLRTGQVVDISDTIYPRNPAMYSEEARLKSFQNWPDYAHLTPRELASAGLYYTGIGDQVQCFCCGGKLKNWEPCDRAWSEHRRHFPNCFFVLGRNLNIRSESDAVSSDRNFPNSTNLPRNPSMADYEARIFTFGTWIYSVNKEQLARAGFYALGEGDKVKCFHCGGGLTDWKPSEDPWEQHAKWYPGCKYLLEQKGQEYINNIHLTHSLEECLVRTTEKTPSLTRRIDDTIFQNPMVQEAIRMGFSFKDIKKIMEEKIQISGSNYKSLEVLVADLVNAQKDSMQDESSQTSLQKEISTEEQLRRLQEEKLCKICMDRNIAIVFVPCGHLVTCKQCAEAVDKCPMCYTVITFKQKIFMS
Chain of BIR2 domain of XIAP (P98170 whole entry C202A/C213G, looked up, the tested form may be a part): as the sequence (P98170 whole entry, looked up, the tested form may be a part) above, with C202A, C213G counted along it
Chain of Baculoviral IAP repeat-containing protein 2 (Q13490 whole entry, the tested form may be a part): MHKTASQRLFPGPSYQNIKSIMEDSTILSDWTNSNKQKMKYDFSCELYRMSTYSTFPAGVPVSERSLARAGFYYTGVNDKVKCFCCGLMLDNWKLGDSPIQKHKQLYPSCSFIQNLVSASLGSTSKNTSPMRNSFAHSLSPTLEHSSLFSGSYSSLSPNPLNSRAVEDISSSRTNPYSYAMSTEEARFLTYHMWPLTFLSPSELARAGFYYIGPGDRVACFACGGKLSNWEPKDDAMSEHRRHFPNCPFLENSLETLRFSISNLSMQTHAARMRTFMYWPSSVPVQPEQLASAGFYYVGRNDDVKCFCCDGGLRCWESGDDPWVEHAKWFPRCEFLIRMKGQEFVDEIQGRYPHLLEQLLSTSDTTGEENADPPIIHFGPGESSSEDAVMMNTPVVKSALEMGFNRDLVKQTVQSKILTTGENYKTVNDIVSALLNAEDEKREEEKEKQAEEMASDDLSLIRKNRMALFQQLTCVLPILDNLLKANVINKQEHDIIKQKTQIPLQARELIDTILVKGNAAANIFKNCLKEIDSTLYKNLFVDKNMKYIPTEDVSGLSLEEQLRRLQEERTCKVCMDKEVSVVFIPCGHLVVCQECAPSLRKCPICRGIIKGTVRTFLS

| pIC50 [1] | pIC50 [2] | pEC50 (BIR2 domain of XIAP) | pIC50 (MDA-MB-231) | pIC50 (A549) | MRT [4] | pIC50 [5] | AUClast (Mus musculus) | Vd [6] | half-life [7] | SMILES | pIC50 [3] |
| --- | --- | --- | --- | --- | --- | --- | --- | --- | --- | --- | --- |
| 6.96 | 5.71 | 5.17 |  |  |  |  |  |  |  | CN[C@@H](C)C(=O)N[C@H](C(=O)N1C[C@@H]2C[C@H]1C(=O)N[C@@H](Cc1ccccc1)C(=O)N[C@H](C(=O)O)Cc1ccc(cc1)NC(=O)CCc1cn2nn1)C(C)C |  |
| 6.44 | 5.31 |  |  |  |  |  |  |  |  | CN[C@@H](C)C(=O)N[C@H]1Cc2ccc(cc2)OCc2cn(nn2)CCCOc2ccc(cc2)C[C@@H](C(=O)O)NC(=O)[C@H](Cc2ccccc2)NC(=O)[C@@H]2CCCN2C1=O |  |
| 6.80 | 6.86 | 5.85 | 4.90 | < 4.60 |  |  |  |  |  | CN[C@@H](C)C(=O)N[C@H](C(=O)N1C[C@@H]2C[C@H]1C(=O)N[C@@H](Cc1ccccc1)C(=O)N[C@H](C(=O)O)Cc1ccc(cc1)OCc1cn2nn1)C(C)C | < 5.00 |
| 7.19 | 6.52 | 7.31 | 5.70 | < 4.60 | 15 min | 8.52 | 1070 ng·h/mL | 0.18 L/kg | 9.6 min | CN[C@@H](C)C(=O)N[C@H](C(=O)N1C[C@@H]2C[C@H]1C(=O)N[C@@H](Cc1ccc3ccccc3c1)C(=O)N[C@H](C(=O)O)Cc1cn(nn1)[C@H]1C[C@@H](C(=O)N[C@@H](Cc3ccc4ccccc4c3)C(=O)N[C@H](C(=O)O)Cc3cn2nn3)N(C(=O)[C@@H](NC(=O)[C@H](C)NC)C(C)C)C1)C(C)C | 5.21 |
| 6.05 | < 4.73 |  |  |  |  |  |  |  |  | CN[C@@H](C)C(=O)N[C@H]1CCCCNC(=O)CCc2cn(nn2)CCN(CC(=O)O)CCNC(=O)[C@H](Cc2ccccc2)NC(=O)[C@@H]2CCCN2C1=O (H-[NMeA]KPF[X1]; lactam 2-C) |  |
| 6.63 | < 4.73 |  |  |  |  |  |  |  |  | CN[C@@H](C)C(=O)N[C@H](C(=O)N1C[C@@H]2C[C@H]1C(=O)N[C@@H](Cc1ccccc1)C(=O)N[C@@H](C(=O)O)Cc1ccc(cc1)NC(=O)CCc1cn2nn1)C(C)C |  |
| 7.54 | 6.66 | 7.47 | 6.71 | < 4.60 |  |  |  |  |  | CN[C@@H](C)C(=O)N[C@H](C(=O)N1C[C@@H]2C[C@H]1C(=O)N[C@@H](Cc1cccc3ccccc13)C(=O)N[C@H](C(=O)O)Cc1ccc(cc1)OCc1cn(nn1)[C@H]1C[C@@H](C(=O)N[C@@H](Cc3cccc4ccccc34)C(=O)N[C@H](C(=O)O)Cc3ccc(cc3)OCc3cn2nn3)N(C(=O)[C@@H](NC(=O)[C@H](C)NC)C(C)C)C1)C(C)C | 6.37 |
| 7.40 | 6.48 | 7.23 | 7.09 | < 4.60 |  |  |  |  |  | CN[C@@H](C)C(=O)N[C@H](C(=O)N1C[C@@H]2C[C@H]1C(=O)N[C@@H](Cc1ccc3ccccc3c1)C(=O)N[C@H](C(=O)O)Cc1ccc(cc1)OCc1cn(nn1)[C@H]1C[C@@H](C(=O)N[C@@H](Cc3ccc4ccccc4c3)C(=O)N[C@H](C(=O)O)Cc3ccc(cc3)OCc3cn2nn3)N(C(=O)[C@@H](NC(=O)[C@H](C)NC)C(C)C)C1)C(C)C | 6.66 |
| 7.17 | 8.52 | 7.35 | 5.53 | < 4.60 |  |  |  |  |  | CN[C@@H](C)C(=O)N[C@H](C(=O)N1C[C@@H]2C[C@H]1C(=O)N[C@@H](Cc1ccccc1)C(=O)N[C@H](C(=O)O)Cc1ccc(cc1)OCc1cn(nn1)[C@H]1C[C@@H](C(=O)N[C@@H](Cc3ccccc3)C(=O)N[C@H](C(=O)O)Cc3ccc(cc3)OCc3cn2nn3)N(C(=O)[C@@H](NC(=O)[C@H](C)NC)C(C)C)C1)C(C)C | 5.37 |
| 6.74 | 6.27 |  |  |  |  |  |  |  |  | C#CC[C@H](NC(=O)[C@H](C)NC)C(=O)N1CCC[C@H]1C(=O)N[C@@H](Cc1ccccc1)C(=O)N[C@@H](Cc1ccc(OCCN=[N+]=[N-])cc1)C(=O)O (H-[NMeA][Pra]PFY(X2)-OH) |  |
